The nature of assay [1]: Her2 expression decrease, cell viability multiplex – SKBR3 breast tumor cells, AlphaScreen, ATP viability, primary screen (AID 461).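 As to Her2 level: lower value means less Her2 protein in the cells.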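 As to viability: percent of carrier control wells set as 100% viability.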 Particulars: SKBR3 Her2 protein level, 18-24 h, measured here: SKBR3 viability, ATP luminescence, at 10 µM. For orientation: Alpha assays give light when donor and acceptor beads are brought close together.
Assay [2] concerns the target Receptor tyrosine-protein kinase erbB-2 (Homo sapiens) (UniProt P04626). The assay is described as above. The conditions noted are these: 18-24 h, at 10 µM, stronger effect = lower value.
A short description of assay [3]: reduced viability of SK-BR-3 breast cancer cells – cell-based, 24 h, human, pilot screen (AID 572;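 active = viability at or below 10% of carrier control in both of two separate runs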;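 also: compound exposure lasted between 18 and 24 h rather than exactly 24 h; 100% = carrier-treated control wells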). The conditions noted are these: SK-BR-3 viability, CellTiter-Glo luminescence, at 10 µM, stronger effect = lower value.
The nature of assay [4]: HUVEC growth inhibition – cell-based, human, primary screen (AID 575;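 active = viability at or below 30% in both replicate assays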;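 also: 100% = median of untreated cell wells with 0.1% DMSO on each plate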). Particulars: HUVEC proliferation, CellTiter-Glo luminescence, 72 h; at 10 µM; stronger effect = lower value. An outline of the steps:
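Test system: primary human umbilical vein endothelial cells; medium: endothelial basal medium with 2% FBS plus growth supplements; dosing: 10 µM compound only; times: 72 h treatment at 37 °C; signal: CTG luminescence; read-out: % viability relative to median vehicle-well signal on each plate; control set: vehicle and MePR control wells; plate: 384-well, collagen-coated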

Assay [5] is described as follows: H69AR cell proliferation blockers – human, duplicate replicates, primary screen (AID 580;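 active = viability at or under a set limit in both replicates, limit being median viability minus 3 SD, cut at about 48% in these data, passing the limit was not always enough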;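 also: 100% = mean luminescence of untreated wells and 0% = no signal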). Particulars: H69AR lung tumor cells viability, ATP luminescence, 72 h; at 10 µM; stronger effect = lower value.
A short description of assay [6]: MRP1 drug-resistance reversers in H69AR cells – cell-based, doxorubicin co-treatment, pilot screen (AID 601;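 active = viability loss from added drug above about 55%, and viability with drug at most 40%, in both replicates, limit read from the data, passing the limit was not always enough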). The conditions noted are these: CellTiter-Glo, 72 h, at 10 µM; for differential viability (reversal): stronger effect = higher value.
The nature of assay [7]: yeast transport mutant growth inhibition pilot in 384-well plates, post-Golgi transport modulator project (AID 636; in the data active = inhibition above about 31%). The conditions noted are these: absorbance 615 nm, about 18 h, stronger effect = higher value.
Assay [8] is described as follows: growth suppression of yeast trafficking mutant, preliminary HTS, modulators of trafficking downstream of Golgi apparatus project, 1536-format plate, OD 615 nm (AID 637; in the data active = inhibition above about 30%). The conditions noted are these: yeast transport mutant growth, absorbance 615 nm, 18 h; stronger effect = higher value.
Setting [9] is: H69AR cells + 2 uM doxorubicin, measured here: viability with 2 uM doxorubicin, stronger effect = lower value.
[10] abbreviates: H69AR cells, compound alone cytotoxicity.

Calls of active or inactive are those of the source.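 The calls were made as follows, unless noted: active = Her2 level under about 52% in both replicate screens, with viability over 70% of control (limit read from the data); inconclusive = Her2 under the limit in one screen only, or viability under 70%; inactive = Her2 level above the set limit.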

Receptor tyrosine-protein kinase erbB-2 (Homo sapiens), sequence (P04626 whole entry, looked up): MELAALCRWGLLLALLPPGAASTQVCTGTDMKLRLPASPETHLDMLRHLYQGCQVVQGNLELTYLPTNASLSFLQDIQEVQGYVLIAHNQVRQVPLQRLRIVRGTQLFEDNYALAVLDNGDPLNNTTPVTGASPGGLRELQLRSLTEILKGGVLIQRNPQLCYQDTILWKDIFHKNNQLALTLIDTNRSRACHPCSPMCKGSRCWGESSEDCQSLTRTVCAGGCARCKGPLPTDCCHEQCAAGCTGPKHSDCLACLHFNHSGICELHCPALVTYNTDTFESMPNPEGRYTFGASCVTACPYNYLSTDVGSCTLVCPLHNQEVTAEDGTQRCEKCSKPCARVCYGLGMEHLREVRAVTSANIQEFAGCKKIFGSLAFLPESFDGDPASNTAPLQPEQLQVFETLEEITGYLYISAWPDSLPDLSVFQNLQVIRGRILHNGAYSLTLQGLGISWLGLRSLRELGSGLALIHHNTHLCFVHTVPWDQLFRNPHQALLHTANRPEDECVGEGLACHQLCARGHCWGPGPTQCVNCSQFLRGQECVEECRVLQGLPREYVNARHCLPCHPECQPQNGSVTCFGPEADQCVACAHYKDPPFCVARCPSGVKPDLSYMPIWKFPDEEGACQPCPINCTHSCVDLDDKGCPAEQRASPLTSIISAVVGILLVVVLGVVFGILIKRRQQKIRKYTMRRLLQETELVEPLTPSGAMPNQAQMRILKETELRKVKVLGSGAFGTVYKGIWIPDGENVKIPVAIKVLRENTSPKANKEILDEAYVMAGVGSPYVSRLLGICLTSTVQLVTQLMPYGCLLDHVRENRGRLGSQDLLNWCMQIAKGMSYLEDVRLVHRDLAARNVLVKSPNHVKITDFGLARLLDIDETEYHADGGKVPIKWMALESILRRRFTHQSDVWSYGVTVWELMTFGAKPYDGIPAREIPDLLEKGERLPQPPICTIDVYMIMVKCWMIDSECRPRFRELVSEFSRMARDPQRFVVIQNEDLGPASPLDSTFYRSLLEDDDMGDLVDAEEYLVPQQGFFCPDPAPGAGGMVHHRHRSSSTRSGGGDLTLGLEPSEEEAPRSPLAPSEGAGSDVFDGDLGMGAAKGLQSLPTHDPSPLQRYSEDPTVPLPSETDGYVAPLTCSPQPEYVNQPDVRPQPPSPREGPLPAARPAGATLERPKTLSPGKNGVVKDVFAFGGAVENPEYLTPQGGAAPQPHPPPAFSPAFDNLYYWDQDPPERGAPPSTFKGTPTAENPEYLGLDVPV

For the compound `O=C(CN(c1ccc(F)cc1)S(=O)(=O)c1ccc2c(c1)OCCO2)Nc1ccc2c(c1)OCO2`, the viability in assay [1] was 83%; in assay [3] it was 83% (inactive); in assay [4], 91.3% (inactive); in assay [5], 99.8% (inactive); in assay [6] (setting [9]), 95.2%; in assay [6] (setting [10]) it was 99.8%. In addition, the Her2 level in assay [2] was 89.5% (inactive). Moreover, in assay [6] (H69AR cells + 2 uM doxorubicin), the differential viability (reversal) was 4.63% (inactive). The results for the inhibition in assay [7] and in assay [8] were 0.8% (inactive) and 4.03% (inactive), respectively.
With `CCC(C)NC(=O)c1ccccc1NC(=O)C(C)N(c1ccccc1)S(C)(=O)=O` (stereo not given), the viability in assay [1] is 93%; in assay [3] it was 93% (inactive); in assay [4] it was 89.5% (inactive); in assay [5] it was 94.5% (inactive); in assay [6] (setting [9]) it was 102%; in assay [6] (setting [10]), 94.5%. For the same compound, the Her2 level in assay [2] was 102% (inactive). Moreover, the differential viability (reversal) in assay [6] (H69AR cells + 2 uM doxorubicin) was -7.6% (inactive). Further, the inhibition in assay [7] was -4.19% (inactive); in assay [8], 5.57% (inactive).
With `O=C(c1ccc(Cl)cc1)N1CCCCC(Sc2nnc(-c3ccc4c(c3)OCO4)o2)C1=O` (stereo not given), the viability in assay [1] was 118%; in assay [3] it was 118% (inactive); in assay [4] it was 62% (inactive); in assay [5] it was 88.5% (inactive); in assay [6] (setting [9]), 91.9%; in assay [6] (setting [10]) it was 88.5%. Besides, the Her2 level in assay [2] was 76% (inactive). Also, in assay [6] (H69AR cells + 2 uM doxorubicin), the differential viability (reversal) was -3.4% (inactive). In addition, the inhibition was -6.49% (inactive) in assay [7] and 5.56% (inactive) in assay [8].
For the compound `COc1ccc(S(=O)(=O)NCC(c2cccnc2)N2CCN(c3ccc(F)cc3)CC2)cc1C` (stereo not given), the viability in assay [1] was 91.5%; in assay [3], 91.5% (inactive); in assay [4], 99.1% (inactive); in assay [5] it was 87.4% (inactive); in assay [6] (setting [9]) it was 88.1%; in assay [6] (setting [10]) it was 87.4%. Further, in assay [2], the Her2 level is 80% (inactive). The differential viability (reversal) in assay [6] (H69AR cells + 2 uM doxorubicin) was -0.665% (inactive). Besides, the results for the inhibition in assay [7] and in assay [8] were -1.04% (inactive) and -0.98% (inactive), respectively.
Take `Cc1cc2ncc(C(=O)Nc3ccccc3)c(C)n2n1`: the viability in assay [1] is 94%; in assay [3], 94% (inactive); in assay [4], 124% (inactive); in assay [5] it was 99.5% (inactive); in assay [6] (setting [9]), 86.8%; in assay [6] (setting [10]) it was 99.5%. Besides, the Her2 level in assay [2] is 94% (inactive). Also, the differential viability (reversal) in assay [6] (H69AR cells + 2 uM doxorubicin) was 12.7% (inactive). Besides, the inhibition in assay [7] is -4.34% (inactive); in assay [8], -0.48% (inactive).
`CC(=O)c1coc2ccc(OCC(=O)O)cc12`: the viability in assay [1] was 104%; in assay [3], 104% (inactive); in assay [4] it was 105% (inactive); in assay [5], 98% (inactive); in assay [6] (setting [9]), 92.7%; in assay [6] (setting [10]) it was 98%. For the same compound, the Her2 level in assay [2] is 90.5% (inactive). Moreover, the differential viability (reversal) in assay [6] (H69AR cells + 2 uM doxorubicin) is 5.29% (inactive). In addition, the inhibition in assay [7] is -4% (inactive); in assay [8], -4.26% (inactive).
As to `C=Cn1c(C(=O)O)cc(CC)c1-c1ccccc1`, the viability was 96% in assay [1]; 96% (inactive) in assay [3]; 100% (inactive) in assay [4]; 106% (inactive) in assay [5]; 104% in assay [6] (setting [9]); 106% in assay [6] (setting [10]). For the same compound, the Her2 level in assay [2] was 101% (inactive). Further, the differential viability (reversal) in assay [6] (H69AR cells + 2 uM doxorubicin) was 2.8% (inactive). Also, the inhibition in assay [7] is -4.4% (inactive); in assay [8], -7.42% (inactive).
`O=C(Nc1cccnc1)c1noc2c1CCCCC2`: the viability was 110% in assay [1]; 110% (inactive) in assay [3]; 105% (inactive) in assay [4]; 87.3% (inactive) in assay [5]; 90.2% in assay [6] (setting [9]); 87.3% in assay [6] (setting [10]). Also, the Her2 level in assay [2] was 90% (inactive). Besides, the differential viability (reversal) in assay [6] (H69AR cells + 2 uM doxorubicin) was -2.86% (inactive). Besides, the inhibition is -0.66% (inactive) in assay [7] and 9.5% (inactive) in assay [8].
With `CN1CCN(S(=O)(=O)c2ccc(Sc3nnc(-c4cccs4)n3-c3ccccc3)nc2)CC1`, the viability was 120% in assay [1]; 120% (inactive) in assay [3]; 89.4% (inactive) in assay [4]; 85.7% (inactive) in assay [5]; 82.2% in assay [6] (setting [9]); 85.7% in assay [6] (setting [10]). In addition, the Her2 level in assay [2] was 87.5% (inactive). Besides, the differential viability (reversal) in assay [6] (H69AR cells + 2 uM doxorubicin) is 3.53% (inactive). The values for the inhibition in assay [7] and in assay [8] were -5.27% (inactive) and -10% (inactive), respectively.
With `CCOC(=O)c1cnc(-n2cc(C)cn2)nc1Nc1ccccc1OC`, the viability in assay [1] was 92.5%; in assay [3] it was 92.5% (inactive); in assay [4] it was 80.8% (inactive); in assay [5], 60.8% (inactive); in assay [6] (setting [9]), 69.8%; in assay [6] (setting [10]), 60.8%. Besides, the Her2 level in assay [2] is 94% (inactive). In addition, the differential viability (reversal) in assay [6] (H69AR cells + 2 uM doxorubicin) was -8.94% (inactive). In addition, the inhibition is -4.55% (inactive) in assay [7] and -4.13% (inactive) in assay [8].
Regarding `CCOc1ccc(C(=O)N(CN2CCCC2=O)c2ccc(C)cc2)cc1`, the viability is 125% in assay [1]; 125% (inactive) in assay [3]; 116% (inactive) in assay [4]; 95.1% (inactive) in assay [5]; 87.2% in assay [6] (setting [9]); 95.1% in assay [6] (setting [10]). For the same compound, the Her2 level in assay [2] is 114% (inactive). For the same compound, in assay [6] (H69AR cells + 2 uM doxorubicin), the differential viability (reversal) was 7.87% (inactive). The inhibition in assay [7] is -6% (inactive); in assay [8] it was 1.94% (inactive).
As for `Cc1cccc(OCCCc2c(C)n[nH]c2C)c1`, the viability in assay [1] was 102%; in assay [3], 102% (inactive); in assay [4], 121% (inactive); in assay [5] it was 98.7% (inactive); in assay [6] (setting [9]), 78.4%; in assay [6] (setting [10]) it was 98.7%. For the same compound, the Her2 level in assay [2] was 118% (inactive). Moreover, the differential viability (reversal) in assay [6] (H69AR cells + 2 uM doxorubicin) is 20.4% (inactive). The inhibition in assay [7] was 5.32% (inactive); in assay [8], -8% (inactive).
For `O=c1c2[nH]c3ccccc3c2ncn1CCCn1ccnc1`, the viability in assay [1] was 92%; in assay [3], 92% (inactive); in assay [4] it was 93.7% (inactive); in assay [5], 96.8% (inactive); in assay [6] (setting [9]) it was 95.7%; in assay [6] (setting [10]), 96.8%. Besides, the Her2 level in assay [2] is 77.5% (inactive). Also, the differential viability (reversal) in assay [6] (H69AR cells + 2 uM doxorubicin) was 1.08% (inactive). Further, the inhibition was -3.77% (inactive) in assay [7] and -0.83% (inactive) in assay [8].
As for `COc1ccc(S(=O)(=O)NCCC(=O)NC2CCCCCCC2)cc1`, the viability in assay [1] was 108%; in assay [3] it was 108% (inactive); in assay [4], 105% (inactive); in assay [5], 88.6% (inactive); in assay [6] (setting [9]), 86.3%; in assay [6] (setting [10]), 88.6%. In assay [2], the Her2 level is 85.5% (inactive). Also, the differential viability (reversal) in assay [6] (H69AR cells + 2 uM doxorubicin) was 2.31% (inactive). Besides, the inhibition was 0% (inactive) in assay [7] and -8.2% (inactive) in assay [8].

For orientation: viability means a read-out of living cells in per cent, often relative to untreated cells. Usually inhibition stands for the change of the read-out against control, counted positive when it falls.

The values above are taken from PubChem BioAssay.
